Like-named read-outs stand apart in the source and are kept apart here. One block for each compound: values may come before it.
Experiments:
[1] = format: in vivo, human
[2] = format: in vivo, human; details: for glucuronide of the parent anthocyanin in saliva (selected ion chromatograms): five minute Rinse III saliva samples; for saliva samples with cyanidin-3 sambubioside glucuronides detected: Rinse III
[3] = Detection of protocatechuic acid O-glucuronide; format: in vivo, human
How it was run: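 Donors rinsed vigorously with 15 ml augmented BRB rinse (10% final BRB) for 3 min. Saliva was collected at timed intervals, acidified with 5% final formic acid and stored at −80°C. Ion-trap LC-MS coupled to HPLC was tuned by infusing a synthetic PCAOG standard. The run used full scan, zoom scan and CID product-ion scan, and the 329.0>153.0 transition was monitored at 35% energy.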

[4] = LC-MS/MS determination of protocatechuic acid; format: in vivo, human; details: for donors whose saliva contained detectable PCA: final (240 minute) time point, 0.2 ng/ml detection limit
β-glucosidase = format: biochemical, human; details: 0.12% in PBS, 3 minute rinse
[5] = cited from earlier work
[6] = 240 minute time point following 10% BRB gel application; cited from earlier work
rat liver microsomes = assay: Incubation of cyanidin-3 sambubioside with rat liver microsomes; format: in vitro ADME; details: similar retention time and tandem mass spectra as in saliva
[7] = after ingestion of a 300 mg dose

salivary BRB anthocyanin level, Rinse I relative to Rinse III ([1]; in vivo): significantly higher
salivary anthocyanin level, Rinse II relative to Rinse I ([1]; in vivo): significantly lower
glucuronide of the parent anthocyanin in saliva (selected ion chromatograms) [2]: did not reveal any novel peaks
Compound: OC[C@H]1O[C@@H](Oc2cc3c(O)cc(O)cc3[o+]c2-c2ccc(O)c(O)c2)[C@H](O)[C@@H](O)[C@@H]1O [cyanidin 3-glucoside]

Compound: protocatechuic acid O-glucuronide [PCAOG]
PCAOG peaks in later time point saliva samples ([3]; 30, 60, 120 and 240 min after Rinse III, either donor): did not reveal any peaks
donors with PCAOG peak detected in saliva ([3]; 5 min saliva sample after Rinse III): 1 of the 2

saliva samples with cyanidin-3 sambubioside glucuronides detected ([2]; 30 minute samples): 3 of 6
saliva samples with cyanidin-3 sambubioside glucuronides detected ([2]; five minute time point samples): 6 of the 6
Compound: cyanidin-3 sambubioside glucuronides
cyanidin 3-sambubioside glucuronides in saliva ([2]; after the 30 minute post rinse samples): no cyanidin 3-sambubioside glucuronides were observed

retention in saliva after rinsing ([4]; BRB rinses): up to 4 hours
donors whose saliva contained detectable PCA ([4]; Rinse I): 2 of 10
donors whose saliva contained detectable PCA ([4]; Rinse II): 2 of 10
donors whose saliva contained detectable PCA ([4]; Rinse III): 6 of 10
Compound: O=C(O)c1ccc(O)c(O)c1 [PCA, protocatechuic acid]

time by which salivary cyanidin levels were undetectable ([1]; all samples from all rinses): ≤ 60 min
aglycone cyanidin in early saliva samples ([1]; up to 5 minute post rinse, all three rinse groups, all donors): detectable levels
Compound: Oc1cc(O)c2cc(O)c(-c3ccc(O)c(O)c3)[o+]c2c1 [cyanidin]

donors retaining appreciable functional β-glucosidase activity following rinsing (β-glucosidase): 10 of 11
decrease in β-glucosidase in saliva following rinsing (mean ± s.e.m) (β-glucosidase; saliva 15 minutes after rinsing, n=11, p<0.001): 69.43% ±7.24
Compound: [H]/N=C(\N/C(=N/[H])NCCCCCCNC(=N)NC(=N)Nc1ccc(Cl)cc1)Nc1ccc(Cl)cc1 [chlorhexidine gluconate]
mean peak plasma levels [5, 7]: 0.206 µg/g
time of mean peak plasma levels [5, 7]: 30 min
absorption from the gastrointestinal tract [5]: poorly absorbed
fraction retained in the oral cavity following rinsing [5]: ~30%
persistence in human saliva after rinsing [5]: at least 12 hours
retention by local adsorption, then slowly released over time [5]: approximately 30%

donors showing detectable rutinoside in saliva ([1]; in vivo): 10 out of 10
rutinoside levels in saliva (mean ± S.D.) ([1]; in vivo): 2287.12 ± 489.55 µg/mL
salivary BRB anthocyanin level, Rinse I relative to Rinse III ([1]; in vivo): significantly higher
glucuronide of the parent anthocyanin in saliva (selected ion chromatograms) [2]: did not reveal any novel peaks
Compound: C[C@@H]1O[C@@H](OC[C@H]2O[C@@H](Oc3cc4c(O)cc(O)cc4[o+]c3-c3ccc(O)c(O)c3)[C@H](O)[C@@H](O)[C@@H]2O)[C@H](O)[C@H](O)[C@H]1O [cyanidin 3-rutinoside]
donors retaining any salivary anthocyanins, including rutinoside [6]: 3 out of 5

salivary BRB anthocyanin level, Rinse I relative to Rinse III ([1]; in vivo): significantly higher
Compound: OC[C@H]1O[C@@H](Oc2cc3c(O)cc(O)cc3[o+]c2-c2ccc(O)c(O)c2)[C@H](O[C@@H]2OC[C@@H](O)[C@H](O)[C@H]2O)[C@@H](O)[C@@H]1O.[Cl-] [cyanidin 3-sambubioside]
metabolite formation on incubation with rat liver microsomes (rat liver microsomes): generated cyanidin-3 sambubioside glucuronides

Reference: article PMC3151333 (Cancer prevention research (Philadelphia, Pa.), 2011)
